CFTR F508del cor: correctors of CFTR F508del function in bronchial epithelial cells. CFBE cells, YFP halide quenching; stimulated with forskolin plus potentiator P3; % fluorescence drop versus neutral controls. activity (quench increase), % at 7.58 µM. hit rate 0.36% among 350,000. AID 720511;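 active = mean added fluorescence quench of at least 8% versus neutral control, with both replicates also reaching 8%; inconclusive = only one of the mean or replicate conditions met; inactive = mean below 8% and not both replicates reaching 8%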;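 also: cells transiently co-express mutant CFTR-F508del with the halide-sensitive YFP; corrector assay measuring rescue of mutant channel to the surface after 24 h compound exposure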
rRNA inh HTS: inhibits bacterial ribosomal RNA function over humanized ribosomes | E. coli WT GFP vs humanized-ribosome RFP mutants, fluorescence, 24 h; stronger effect = lower value; DMSO median 0, no signal -100 | GFP signal change (wild-type ribosome), % (test concentration not listed) | hit rate 1.6% among 350,000 | AID 720706;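 active = significant combined selectivity score with lowered wild-type GFP, culture density cut under 30%, mutant RFP and density less affected; inactive = any of these conditions unmet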
ERAP1 inh: ERAP1 (human) enzyme inhibition | recombinant ERAP1, Leu-AMC fluorescence, 60 min | Q9NZ08 | inhibition, % at 10.7 µM | hit rate 0.15% among 340,000;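 active = mean replicate inhibition of at least 30%, or all replicates individually reaching that 30% level; inactive = mean below 30% and not every replicate reaching it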
S100A4 inh HTS: blocks human S100A4 binding to myosin IIA peptide; P26447; S100A4/TAMRA-MyoIIA peptide fluorescence polarization; inhibition, % at 10.7 µM; hit rate 0.14% among 360,000; AID 652163;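 active = mean inhibition of at least 70% across replicates, with every replicate also reaching that level; inconclusive = mean inhibition reaches 70% but some replicates fall short; inactive = mean inhibition below 70%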
Target sequence (P26447 whole entry, looked up): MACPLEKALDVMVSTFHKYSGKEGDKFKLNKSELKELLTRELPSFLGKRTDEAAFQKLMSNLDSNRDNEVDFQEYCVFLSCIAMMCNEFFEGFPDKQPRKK
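Test system – S100A4 monomer (human) · Compound – single-point compound testing · Schedule – 5 min incubation before reading · Probe or stimulus – TAMRA-labelled myosin IIA heavy-chain peptide probe, 5 nM · Benchmarks – neutral control DMSO, positive control TFP · Medium – Calcium-containing HEPES buffer, pH 7.2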
SIRT5 block: sirtuin-5 (human) deacylase inhibition. Q9NXA8. Purified SirT5, succinyl-peptide AMC, trypsin-coupled fluorescence. inhibition, % at 15 µM. hit rate 1.1% among 330,000; in the data active = inhibition above about 15%; inconclusive = no clear call, values can overlap the other calls
Target sequence (Q9NXA8 whole entry, looked up): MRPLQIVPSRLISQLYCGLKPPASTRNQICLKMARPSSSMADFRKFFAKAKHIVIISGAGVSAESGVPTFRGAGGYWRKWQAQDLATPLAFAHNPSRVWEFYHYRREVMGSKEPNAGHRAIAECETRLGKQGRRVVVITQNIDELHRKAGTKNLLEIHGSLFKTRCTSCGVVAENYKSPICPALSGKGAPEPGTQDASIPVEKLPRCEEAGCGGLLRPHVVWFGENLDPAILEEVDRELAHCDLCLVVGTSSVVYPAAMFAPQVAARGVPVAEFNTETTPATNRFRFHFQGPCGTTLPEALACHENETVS
AID977621: growth inhibition of wild-type GFP E. coli, dose response, H69 mutant RFP, cherry-pick; E. coli wild-type GFP strain growth, fluorescence, 24 h; shares compounds with rRNA inh HTS; activity change, negative = inhibition at 50 µM; 1,900 tested, under 10 active;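 active = Wild-type ribosome reporter drop at least double the humanized mutant ribosome reporter drop, growth loss under a set limit; inconclusive = no clear call, values can overlap the other calls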;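 also: wild-type GFP and H69 mutant RFP strains grown together 50/50 in each well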
AID977628: E. coli growth inhibition, wild-type GFP versus h24 humanized RFP strain, dose response, h24 mutant RFP vs wild-type GFP, cherry-pick. shares compounds with rRNA inh HTS. E. coli WT GFP strain growth, fluorescence, 24 h. activity change, negative = inhibition at 50 µM. 1,900 tested, under 10 active;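 active = compound lowering the normal-ribosome reporter at least twice as much as the humanized-ribosome reporter, growth loss under a set limit; inconclusive = no clear call, values can overlap the other calls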;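 also: wild-type GFP and h24 humanized RFP strains co-cultured 1 to 1 per well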
Hits are given with their value; 0 = inactive; ? = inconclusive; - = not tested or not shown. Rows were chosen to be rich in hits. Some 3.1% of all compounds tested hit in one or more screens of this group.

SMILES | CFTR F508del cor | rRNA inh HTS | ERAP1 inh | S100A4 inh HTS | SIRT5 block | AID977621 | AID977628
Cc1ccc2sc(N(CCCN(C)C)C(=O)c3ccc(S(=O)(=O)N4CCc5ccccc5C4)cc3)nc2c1C | 0 | -29.3 | 0 | 0 | 0 | 0 | 0
COc1ccc(OC)c(NC(=O)COC(=O)Cc2ccc(Br)cc2)c1 | 0 | 0 | 0 | 0 | 0 | - | -
COc1ccc(S(=O)(=O)N[C@@H]2CC[C@H](CCn3cc(-c4ccccc4F)nn3)O[C@@H]2CO)cc1 | 0 | 0 | 0 | 0 | 0 | - | -
CCOC(=O)C(C)(C)n1nnc(-c2ccc([N+](=O)[O-])cc2)n1 | 0 | -23 | 0 | 0 | 0 | 0 | ?
Cc1onc(-c2c(Cl)cccc2Cl)c1C(=O)Nc1ccc(Cl)cn1 | 0 | -20.5 | 0 | 0 | 0 | 0 | 0
O=C(C[C@H]1CC[C@@H]2[C@H](COC[C@@H](O)CN2C(=O)Cc2ccccc2)O1)NC1CCC1 | 0 | 0 | 0 | 0 | 0 | - | -
Cc1ccc(S(=O)(=O)Nc2ccc3c(c2)CC(=O)N([C@@H](C)CO)C[C@H](C)[C@H](CN(C)S(=O)(=O)c2c(C)noc2C)O3)cc1 | 0 | 0 | 0 | 0 | 0 | - | -
COCC(=O)N(C)C[C@@H]1[C@@H](c2ccccc2)[C@H](CO)N1C(=O)Cc1cccnc1 | 0 | 0 | 0 | 0 | 0 | - | -
NC(=O)c1ccsc1NC(=O)COC(=O)Cc1c[nH]c2ccccc12 | 0 | 0 | 0 | 0 | 0 | - | -
N#CC1CN(Cc2ccccc2)CN(Cc2ccccc2)C1 | 0 | -27 | 0 | 0 | 0 | - | ?
CC(CCc1ccccc1)NC(=O)CCC1CCCC1 (stereo unspecified) | - | -21 | 0 | 0 | 0 | 0 | 0
COc1ccc(NC(=O)N2CC(=O)N3[C@H](CO)[C@H](c4ccc(C#CCC5CCCC5)cc4)[C@@H]3C2)cc1 | 0 | 0 | 0 | 0 | 0 | - | -
Fc1ccc(-c2nc3ccc(Cl)cn3c2Cc2cccc(Cl)c2)cc1 | 0 | -21 | 0 | 0 | 0 | 0 | 0
COc1ccc(C)c2sc(N(CCN(C)C)C(=O)c3ccc(S(=O)(=O)N(C)c4ccccc4)cc3)nc12 | 0 | -11.7 | 0 | 0 | - | - | 0
O=C(C[C@@H]1CC[C@H]2[C@@H](COC[C@@H](O)CN2C(=O)Nc2ccc(Cl)cc2)O1)N1CCCCC1 | 0 | 0 | 0 | 0 | 0 | - | -
CO[C@H]1CN(C)C(=O)c2ccc(NC(=O)Nc3ccc(C(F)(F)F)cc3)cc2OC[C@@H](C)NC[C@@H]1C | 0 | 0 | 0 | 0 | 0 | - | -
O=C(COC(=O)C1CC2C=CC1C2)NCCc1ccccc1 (stereo unspecified) | 0 | -21 | 0 | 0 | 0 | 0 | 0
COc1ccc(-n2c(COc3cccc(C)c3)n[nH]c2=S)cc1 | 0 | -20 | 0 | 0 | 0 | 0 | 0
COc1cc(NC(=O)COC(=O)CC(C)(C)C)c(C)cc1[N+](=O)[O-] | - | -22 | 0 | 0 | 0 | ? | -
C/C(=N\Nc1ccc(S(=O)(=O)Nc2ccccc2)cc1[N+](=O)[O-])c1ccncc1 | 0 | 0 | 0 | 0 | 0 | - | -
COCCCn1c(=N)c(C(N)=S)cc2c(=O)n3cccc(C)c3nc21 | 0 | 0 | 0 | 0 | 0 | - | -
CCCN(C)C[C@@H]1OCCCC[C@@H](C)Oc2ccc(NC(=O)C3CCCCC3)cc2C(=O)N([C@H](C)CO)C[C@@H]1C | 0 | 0 | 0 | 0 | 0 | - | -
CCCN1C(=O)C(O)(c2c(C)[nH]c3ccccc23)c2ccccc21 (stereo unspecified) | 0 | -18 | - | 0 | 0 | 0 | 0
C[C@@H]1CN([C@H](C)CO)S(=O)(=O)c2ccc(-c3cncnc3)cc2O[C@@H]1CN(C)C(=O)C1CCCCC1 | 0 | 0 | 0 | 0 | 0 | - | -
CCn1c(SCC(=O)Nc2ccc(OC)cc2)nc2nc3c(cc2c1=O)CCCC3 | 0 | -28 | 0 | 0 | 16 | 0 | ?
